Bounds are passed on as bounds.

We go through nine compounds from ChEMBL document CHEMBL1156559, “Efficient synthesis and utilization of phenyl-substituted heteroaromatic carboxylic acids as aryl diketo acid isosteres in the design of novel HIV-1 integrase inhibitors” (Bioorg Med Chem Lett, 2008).

In data set [1] the test system is Human immunodeficiency virus 1. Description: Antiviral activity against HIV1 3B assessed as inhibition of virus-induced cytopathogenicity in human C8166 cells after 4 days by MTT assay. It is filed as functional, organism-based. The following applies: Human immunodeficiency virus 1, 3B, C8166, 96 h. Summed up: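 Protection of C8166 cells from HIV-1-induced cytopathogenicity, expressed as the 50% effective concentration. Values are means of two separate experiments.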

For data set [2], the target named is T1, Human immunodeficiency virus type 1 integrase (Human immunodeficiency virus 1, UniProt Q7ZJM1). Description: Inhibition of HIV1 wild type integrase 3'-processing activity. Summed up:
(§1)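 Wild-type integrase at 200 nM final was preincubated with inhibitor at 30 °C for 30 min. Buffer: 50 mM NaCl, 1 mM Hepes pH 7.5, 7.5 mM MnCl2, 0.1 mg/ml BSA, 10 mM 2-mercaptoethanol, 10% glycerol, 10% DMSO, 25 mM MOPS pH 7.2. Read-out was conversion of 21-mer DNA substrate to 19-mer (3'-processing) or to strand-transfer products. % inhibition was set against DNA-alone and DNA+IN controls. IC50 came from log concentration vs % inhibition.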

The nature of data set [3]: Therapeutic index, ratio of CC50 for human C8166 cells to EC50 for HIV1 3B. It is filed as cell-based. The note with it: read-out: Ratio CC50/EC50. The method, boiled down: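 Computed as CC50/EC50 from the C8166 MTT cytostatic and HIV-1 cytoprotection assays, each a mean of two separate experiments.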
Data set [4] deals with T1, Human immunodeficiency virus type 1 integrase. Description: Inhibition of HIV1 wild type integrase strand transfer activity. The method, boiled down:
as §1

Data set [5] can be described thus: Cytotoxicity against human C8166 cells by MTT method. It is filed as cell-based. Summed up: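 C8166 cell proliferation measured by MTT, expressed as the concentration reducing proliferation by 50%. Values are means of two separate experiments.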
For orientation: Formazan colour is commonly taken as a measure of viable cells.

T1 sequence (Q7ZJM1 whole entry): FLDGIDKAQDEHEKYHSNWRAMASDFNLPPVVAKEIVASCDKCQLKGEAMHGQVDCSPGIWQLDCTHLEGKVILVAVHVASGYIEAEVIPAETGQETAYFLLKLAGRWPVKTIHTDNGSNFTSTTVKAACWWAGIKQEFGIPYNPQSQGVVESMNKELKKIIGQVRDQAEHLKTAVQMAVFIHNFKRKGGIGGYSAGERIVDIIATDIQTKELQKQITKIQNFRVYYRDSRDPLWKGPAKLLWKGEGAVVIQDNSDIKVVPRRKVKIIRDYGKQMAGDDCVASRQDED

The term EC50 denotes the concentration at which the effect is half-maximal. The term IC50 denotes the concentration at which inhibition is half-maximal. The CC50 is the concentration giving 50% cytotoxicity. A lower CC50 goes with greater toxicity to the cells. Regarding `O=C(O)c1cc(-c2ccc([N+](=O)[O-])cc2)on1`, in data set [1], the EC50 stood at 199 µM. The values for the IC50 in data set [2] and in data set [4] were greater than 100 µM and 97 µM, respectively. In addition, in data set [3], the selectivity ratio is greater than 4.3. In addition, in data set [5], the CC50 was greater than 854 µM.

With `O=C(O)c1cc(-c2cccc(OCc3ccccc3)c2)no1`, the EC50 in data set [1] turned out to be 7.2 µM. Besides, the IC50 in data set [2] is greater than 100 µM; in data set [4], 81 µM. For the same compound, the selectivity ratio in data set [3] was 39.2. This compound gave a CC50 in data set [5] of 282 µM.

Take `O=C(O)c1cc(-c2cccc(OCc3ccccc3)c2)[nH]n1`: in data set [1], the EC50 amounted to 277 µM. Besides, the IC50 in data set [2] was greater than 100 µM; in data set [4], 100 µM. Besides, the selectivity ratio in data set [3] turned out to be 2.31. In data set [5], the midpoint of cytotoxicity, the CC50, lay at 640 µM.

For the compound `O=C(O)c1cc(-c2ccc([N+](=O)[O-])cc2)[nH]n1`, the EC50 in data set [1] stood at 3.6 µM. Besides, the IC50 in data set [2] and in data set [4] was greater than 100 µM throughout. Besides, the selectivity ratio in data set [3] is greater than 238. For the same compound, the CC50 in data set [5] was greater than 857 µM.

As to `COC(=O)c1cc(-c2ccc([N+](=O)[O-])cc2)[nH]n1`, the EC50 in data set [1] turned out to be 253 µM. The IC50 in data set [2] and in data set [4] was greater than 100 µM in each case. Besides, the selectivity ratio in data set [3] is greater than 3.2. In data set [5], this compound yielded a CC50 greater than 809 µM.

As for `O=C(O)c1cc(-c2cccc(OCc3ccccc3)c2)ns1`, the EC50 in data set [1] turned out to be 51.7 µM. The IC50 in data set [2] and in data set [4] was greater than 100 µM each time. Further, the selectivity ratio in data set [3] worked out at 4.76. This compound showed a CC50 in data set [5] of 246 µM.

For `O=C(O)c1cc(-c2cccc(OCc3ccccc3)c2)on1`, the EC50 in data set [1] turned out to be 91 µM. In addition, the IC50 in data set [2] was greater than 100 µM; in data set [4], 68 µM. In data set [3], the selectivity ratio is 2.27. The CC50 in data set [5] turned out to be 206 µM.

With `O=C(O)c1csnc1-c1cccc(OCc2ccccc2)c1`, in data set [1], the EC50 stood at 58 µM. Also, the IC50 in data set [2] and in data set [4] was greater than 100 µM throughout. For the same compound, the selectivity ratio in data set [3] is greater than 11. Further, the CC50 in data set [5] is greater than 642 µM.

`O=C(NO)c1cc(-c2cccc(OCc3ccccc3)c2)on1`: the EC50 in data set [1] was 62.8 µM. Besides, the IC50 in data set [2] is greater than 100 µM; in data set [4], 27 µM. The selectivity ratio in data set [3] amounted to 2.17. Also, the CC50 in data set [5] worked out at 136 µM.
